Assay results from ChEMBL document CHEMBL1155265, “Design, synthesis and in vitro antibacterial/antifungal evaluation of novel 1-ethyl-6-fluoro-1,4-dihydro-4-oxo-7(1-piperazinyl)quinoline-3-carboxylic acid derivatives” (2009).

What was measured:
Assay type in all cases: functional
Erwinia = experiment: Antibacterial activity against Erwinia aroideae at 50 mg/L after 24 hrs by agar well diffusion method; conditions: read-out: DIZ
Procedure, shortened: (§1)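 Bacteria plated as 0.8 mL of 24-h-old inoculum mixed into 60 mL sterile molten agar cooled to 45 °C, poured into three dishes. Wells bored with centres at least 24 mm apart. Test sample at 50 mg/L in DMSO added to wells. DMSO served as negative control and agricultural streptomycin sulfate as positive control. Read-out was inhibition zone diameter (mm).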

Xanthomonas axonopodis = experiment: Antibacterial activity against Xanthomonas axonopodis at 50 mg/L after 24 hrs by agar well diffusion method; conditions: read-out: DIZ; procedure, shortened: as §1
Cytospora mali = experiment: Antifungal activity against Valsa mali at 200 mg/L by plate growth rate method; conditions: read-out: GI
Procedure, shortened: (§2)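 Compound dissolved in DMSO and mixed into molten PDA at 45 °C at 200 mg/L, then plates allowed to set. A 5 mm mycelial agar disc was placed at the centre. Plates were incubated at 28 °C in the dark until the untreated control covered the plate. Colony diameters were measured and growth inhibition calculated by Abbott's formula. Each compound was tested three times.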

Rhizoctonia solani = experiment: Antifungal activity against Rhizoctonia solani at 200 mg/L by plate growth rate method; conditions: read-out: GI; procedure, shortened: as §2
Ralstonia solanacearum = experiment: Antibacterial activity against Ralstonia solanacearum at 50 mg/L after 24 hrs by agar well diffusion method; conditions: read-out: DIZ
Fusarium graminearum = experiment: Antifungal activity against Gibberella zeae at 200 mg/L by plate growth rate method; conditions: read-out: GI
Procedure, shortened: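 Plate growth rate method: compound dissolved in DMSO, mixed into sterile PDA at 45 °C to 200 mg/L, plates poured. A 5 mm mycelium agar disc placed centrally; incubated at 28 °C in the dark until the untreated control covered the plate. Colony diameters measured; growth inhibition computed by Abbott's formula. Each compound tested three times.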

Bacillus subtilis = experiment: Antibacterial activity against Bacillus subtilis at 50 mg/L after 24 hrs by agar well diffusion method; conditions: read-out: DIZ; procedure, shortened: as §1
Xanthomonas oryzae = experiment: Antibacterial activity against Xanthomonas oryzae at 50 mg/L after 24 hrs by agar well diffusion method; conditions: read-out: DIZ

SMILES | zone of inhibition at 50 µg/mL (Erwinia) | zone of inhibition at 50 µg/mL (Xanthomonas axonopodis) | inhibition of growth at 200 µg/mL (Cytospora mali) | inhibition of growth at 200 µg/mL (Rhizoctonia solani) | zone of inhibition at 50 µg/mL (Ralstonia solanacearum) | inhibition of growth at 200 µg/mL (Fusarium graminearum) | zone of inhibition at 50 µg/mL (Bacillus subtilis) | zone of inhibition at 50 µg/mL (Xanthomonas oryzae)
CCn1cc(C(=O)O)c(=O)c2cc(F)c(N3CCN(C(=O)c4ccc(Cl)cc4)CC3)cc21 | 16.6 mm | 12.9 mm | 16% | 21% | 1.47 mm | 27% | 18.5 mm | 17.7 mm
CCn1cc(C(=O)O)c(=O)c2cc(F)c(N3CCN(C(=O)/C=C/c4ccc(C)o4)CC3)cc21 | 11.2 mm | 10.2 mm | 25% | 83% | 6.97 mm | 25% | 17 mm | 18.1 mm
CCn1cc(C(=O)O)c(=O)c2cc(F)c(N3CCN(C(=O)c4cc5ccccc5o4)CC3)cc21 | 11 mm | 8.66 mm | 9% | 17% | 8.56 mm | 7% | 11.2 mm | 8.35 mm
CCn1cc(C(=O)O)c(=O)c2cc(F)c(N3CCN(C(=O)c4c(C)oc(C)c4C)CC3)cc21 | 12.4 mm | 11.1 mm | 40% | 65% | 5.31 mm | 24% | 13.9 mm | 12.7 mm
CCn1cc(C(=O)O)c(=O)c2cc(F)c(N3CCN(C(=O)COc4ccc(F)cc4)CC3)cc21 | 13.3 mm | 11.1 mm | 12% | 52% | 3.31 mm | 15% | 13.9 mm | 11 mm
CCn1cc(C(=O)O)c(=O)c2cc(F)c(N3CCN(C(=O)c4ccccc4O)CC3)cc21 | 16.5 mm | 14.4 mm | 17% | 0% | 2.06 mm | 15% | 22.7 mm | 16.7 mm
CCn1cc(C(=O)O)c(=O)c2cc(F)c(N3CCN(C(=O)/C=C/c4ccc(OC)cc4)CC3)cc21 | 8.02 mm | 6.83 mm | 5% | 94% | 0 mm | 1% | 8.91 mm | 5.35 mm
CCn1cc(C(=O)O)c(=O)c2cc(F)c(N3CCN(C(=O)COc4ccc(Br)cc4)CC3)cc21 | 8.94 mm | 10.7 mm | 9% | 49% | 7.47 mm | 6% | 12.7 mm | 8.02 mm
CCn1cc(C(=O)O)c(=O)c2cc(F)c(N3CCN(C(=O)c4ccc(C)cc4)CC3)cc21 | 14.6 mm | 13 mm | 37% | 36% | 3.22 mm | 28% | 17.1 mm | 19.7 mm
CCn1cc(C(=O)O)c(=O)c2cc(F)c(N3CCN(C(=O)c4oc5ccccc5c4C)CC3)cc21 | 5.94 mm | 5.24 mm | 33% | 65% | 3.56 mm | 45% | 6.99 mm | 5.44 mm
CCn1cc(C(=O)O)c(=O)c2cc(F)c(N3CCN(C(=O)c4ccccc4)CC3)cc21 | 17.9 mm | 15.8 mm | 42% | 25% | 5.92 mm | 23% | 20.7 mm | 22.7 mm
CCn1cc(C(=O)O)c(=O)c2cc(F)c(N3CCN(C(=O)c4cccnc4)CC3)cc21 | 9.19 mm | 6.58 mm | 17% | 12% | 1.06 mm | 11% | 8.74 mm | 7.94 mm
